In ChEMBL document CHEMBL3091318, “Potent and broad-spectrum antibacterial activity of indole-based bisamidine antibiotics: synthesis and SAR of novel analogs of MBX 1066 and MBX 1090” (2013):
In brackets after ≈: the same amount, converted by molar mass.

How the values were obtained:
Type in all cases: functional
Staphylococcus aureus [1] = experiment: Antimicrobial activity against Staphylococcus aureus ATCC 25923 after 16 to 20 hrs by broth microdilution method
Summary of the method: (§1)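 CLSI broth microdilution. Log-phase cultures in cation-adjusted Mueller–Hinton broth were seeded at 1×10^5 CFU/mL and incubated at 37 °C with shaking for 16–20 h. Compounds were diluted from DMSO stocks to a final 1% DMSO. Growth was read as OD600, and MIC was taken as the lowest concentration with no apparent growth. At least 3 runs were done, and the average MIC is reported in μg/ml.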

Staphylococcus aureus [2] = experiment: Antimicrobial activity methicillin-resistant against Staphylococcus aureus clinical isolate 1094 after 16 to 20 hrs by broth microdilution method
Klebsiella pneumoniae = experiment: Antimicrobial activity against Klebsiella pneumoniae ATCC 13882 after 16 to 20 hrs by broth microdilution method
Summary of the method: (§2)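 CLSI broth microdilution. Log-phase cultures grown in cation-adjusted Mueller–Hinton broth and seeded at 1×10^5 CFU/mL. Plates incubated at 37 °C with shaking for 16–20 h. DMSO stocks of compound were diluted into medium to 1% DMSO final. Growth was read as OD600. MIC (μg/ml) is the lowest concentration with no apparent growth, averaged over at least 3 assays.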

Bacillus anthracis = experiment: Antimicrobial activity against Bacillus anthracis Sterne after 16 to 20 hrs by broth microdilution method; summary of the method: as §1
Acinetobacter baumannii = experiment: Antimicrobial activity against Acinetobacter baumannii ATCC 19606 after 16 to 20 hrs by broth microdilution method; summary of the method: as §2
Escherichia coli [3] = experiment: Antimicrobial activity against efflux pump-positive Escherichia coli K-12 after 16 to 20 hrs by broth microdilution method; summary of the method: as §2
Enterococcus faecalis [4] = experiment: Antimicrobial activity Enterococcus faecalis ATCC 29212 after 16 to 20 hrs by broth microdilution method; summary of the method: as §2
Enterococcus faecalis [5] = experiment: Antimicrobial activity vancomycin-resistant Enterococcus faecalis ATCC 51575 after 16 to 20 hrs by broth microdilution method; summary of the method: as §1
Escherichia coli [6] = experiment: Antimicrobial activity against TolC efflux-deficient Escherichia coli K-12 after 16 to 20 hrs by broth microdilution method; summary of the method: as §2
Pseudomonas aeruginosa [7] = experiment: Antimicrobial activity against efflux pump-positive Pseudomonas aeruginosa PAO1 ATCC BAA-47 after 16 to 20 hrs by broth microdilution method; summary of the method: as §2
Pseudomonas aeruginosa [8] = experiment: Antimicrobial activity against efflux pump mexAB-oprM-deficient Pseudomonas aeruginosa PAO1 after 16 to 20 hrs by broth microdilution method; summary of the method: as §2
Haemophilus influenzae = experiment: Antimicrobial activity against Haemophilus influenzae ATCC 10211 after 16 to 20 hrs by broth microdilution method
Summary of the method: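 Broth microdilution per CLSI in Haemophilus Test Medium at 37 °C under 5% CO₂ for 16–20 h, seeded at 1×10^5 CFU/mL. Compound was added from DMSO stocks to 1% DMSO final. Growth was read as OD600. MIC (μg/ml) is the lowest concentration without apparent growth, averaged from at least 3 runs.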

Compound | MIC (Staphylococcus aureus [1]) [µg/mL] | MIC (Staphylococcus aureus [2]) [µg/mL] | MIC (Klebsiella pneumoniae) [µg/mL] | MIC (Bacillus anthracis) [µg/mL] | MIC (Acinetobacter baumannii) [µg/mL] | MIC (Escherichia coli [3]) [µg/mL] | MIC (Enterococcus faecalis [4]) [µg/mL] | MIC (Enterococcus faecalis [5]) [µg/mL] | MIC (Escherichia coli [6]) [µg/mL] | MIC (Pseudomonas aeruginosa [7]) [µg/mL] | MIC (Pseudomonas aeruginosa [8]) [µg/mL] | MIC (Haemophilus influenzae) [µg/mL]
Cl.N=C(N)c1ccc2cc(-c3ccc(-c4cc5ccc(C(=N)N)cc5[nH]4)cc3)[nH]c2c1 | 0.16 | 0.31 | 0.63 | 0.08 | 40 | 0.63 | 0.04 | 0.16 | 0.16 | 10 | – | –
CC(=O)O.c1cc2cc(-c3ccc(-c4cc5ccc(C6=NCCCN6)cc5[nH]4)s3)[nH]c2cc1C1=NCCCN1 | 0.08 | 0.16 | 0.63 | 0.16 | 5 | 0.63 | 0.16 | 0.16 | 0.31 | 5 | 1.25 | –
CC(=O)O.c1cc2cc(-c3ccc(-c4cc5ccc(C6=NCCN6)cc5[nH]4)nc3)[nH]c2cc1C1=NCCN1 | 0.31 | 0.31 | 2.5 | 0.31 | > 80 | 2.5 | 0.31 | 0.31 | 0.63 | > 80 | > 80 | –
CC(=O)O.c1cc2cc(-c3ccc(-c4cc5ccc(C6=NCCCN6)cc5[nH]4)nc3)[nH]c2cc1C1=NCCCN1 | 0.16 | 0.16 | 5 | 0.16 | 20 | 0.63 | 0.63 | 0.16 | 0.16 | 2.5 | 2.5 | 2.5
CC(=O)O.c1cc2cc(-c3cnc(-c4cc5ccc(C6=NCCN6)cc5[nH]4)cn3)[nH]c2cc1C1=NCCN1 | 5 | 5 | 10 | 2.5 | > 80 | 20 | 20 | 10 | 0.63 | > 80 | > 80 | –
CC(=O)O.c1cc2cc(-c3cnc(-c4cc5ccc(C6=NCCCN6)cc5[nH]4)cn3)[nH]c2cc1C1=NCCCN1 | 0.31 | 0.31 | 1.25 | 0.16 | > 80 | 2.5 | 0.31 | 0.31 | 0.31 | 5 | 5 | –
O=C(O)C(F)(F)F.c1cc2cc(CCc3cc4ccc(C5=NCCCN5)cc4[nH]3)[nH]c2cc1C1=NCCCN1 | 0.63 | 1.25 | – | 0.63 | 80 | 2.5 | 5 | 2.5 | 0.31 | 10 | 10 | –
c1cc2cc(CCCc3cc4ccc(C5=NCCCN5)cc4[nH]3)[nH]c2cc1C1=NCCCN1 | 20 (≈ 45.6 µM) | 20 (≈ 45.6 µM) | – | 20 (≈ 45.6 µM) | > 80 | 80 (≈ 182 µM) | 80 (≈ 182 µM) | 0.63 (≈ 1.44 µM) | 1.25 (≈ 2.85 µM) | > 80 | > 80 | –
c1cc2cc(CCCCc3cc4ccc(C5=NCCCN5)cc4[nH]3)[nH]c2cc1C1=NCCCN1 | 0.63 (≈ 1.39 µM) | 1.25 (≈ 2.76 µM) | – | 1.25 (≈ 2.76 µM) | > 80 | 1.25 (≈ 2.76 µM) | 2.5 (≈ 5.52 µM) | 0.31 (≈ 0.685 µM) | 0.16 (≈ 0.354 µM) | 40 (≈ 88.4 µM) | 40 (≈ 88.4 µM) | –
CC1CN=C(c2ccc3cc(-c4ccc(-c5cc6ccc(C7=NCC(C)CN7)cc6[nH]5)cc4)[nH]c3c2)NC1.O=C(O)C(F)(F)F (stereo not drawn) | 0.08 | 0.08 | 0.31 | 0.08 | 40 | 0.31 | 0.16 | 0.08 | 0.16 | 0.63 | 0.63 | 1.25
O=C(O)C(F)(F)F.OC1CN=C(c2ccc3cc(-c4ccc(-c5cc6ccc(C7=NCC(O)CN7)cc6[nH]5)cc4)[nH]c3c2)NC1 (stereo not drawn) | 0.31 | 0.31 | 0.63 | 0.16 | > 80 | 1.25 | 0.16 | 0.63 | 0.63 | 1.25 | 0.31 | 1.25
COC1CN=C(c2ccc3cc(-c4ccc(-c5cc6ccc(C7=NCC(OC)CN7)cc6[nH]5)cc4)[nH]c3c2)NC1.O=C(O)C(F)(F)F (stereo not drawn) | 0.16 | 0.16 | 0.63 | 0.16 | > 80 | 5 | 0.16 | 0.16 | 0.31 | 5 | 2.5 | –
FC1CN=C(c2ccc3cc(-c4ccc(-c5cc6ccc(C7=NCC(F)CN7)cc6[nH]5)cc4)[nH]c3c2)NC1.O=C(O)C(F)(F)F (stereo not drawn) | 0.08 | 0.16 | 0.31 | 0.08 | 40 | 0.63 | 0.16 | 0.08 | 0.31 | 1.25 | 0.31 | –
CC1(C)CN=C(c2ccc3cc(-c4ccc(-c5cc6ccc(C7=NCC(C)(C)CN7)cc6[nH]5)cc4)[nH]c3c2)NC1.O=C(O)C(F)(F)F | 0.31 | 0.31 | 0.63 | 0.31 | > 80 | 0.63 | 0.31 | 0.63 | 0.63 | 10 | 40 | 2.5
CCOC(=N)c1ccc2cc(-c3ccc(-c4cc5ccc(C(=N)OCC)cc5[nH]4)cc3)[nH]c2c1.Cl | 0.63 | 5 | > 80 | 2.5 | – | – | 2.5 | 10 | – | > 80 | > 80 | –
N/C(=N\O)c1ccc2cc(-c3ccc(-c4cc5ccc(/C(N)=N\O)cc5[nH]4)cc3)[nH]c2c1 | 0.31 (≈ 0.73 µM) | 1.25 (≈ 2.94 µM) | > 80 | 0.16 (≈ 0.377 µM) | – | > 80 | 2.5 (≈ 5.89 µM) | 1.25 (≈ 2.94 µM) | 0.63 (≈ 1.48 µM) | > 80 | > 80 | –
Cl.N/N=C(/N)c1ccc2cc(-c3ccc(-c4cc5ccc(/C(N)=N\N)cc5[nH]4)cc3)[nH]c2c1 | 0.63 | 1.25 | 1.25 | 0.31 | > 80 | 2.5 | 0.63 | 0.63 | 0.63 | 10 | – | –
NC(=O)c1ccc2cc(-c3ccc(-c4cc5ccc(C(N)=O)cc5[nH]4)cc3)[nH]c2c1 | 2.5 (≈ 6.34 µM) | > 80 | > 80 | > 80 | > 80 | > 80 | 10 (≈ 25.4 µM) | > 80 | 5 (≈ 12.7 µM) | > 80 | > 80 | –
NCc1ccc2cc(-c3ccc(-c4cc5ccc(CN)cc5[nH]4)cc3)[nH]c2c1.O=C(O)C(F)(F)F | 0.63 | 1.25 | 2.5 | 1.25 | > 80 | 5 | 1.25 | 1.25 | 1.25 | 40 | 40 | –
O=C(O)C(F)(F)F.c1cc2cc(-c3ccc(-c4cc5ccc(C6=NCCN6)cc5[nH]4)o3)[nH]c2cc1C1=NCCN1 | 40 | 40 | > 80 | 5 | > 80 | 20 | > 80 | > 80 | 0.63 | > 80 | > 80 | –
O=C(O)C(F)(F)F.c1cc2cc(-c3ccc(-c4cc5ccc(C6=NCCN6)cc5[nH]4)s3)[nH]c2cc1C1=NCCN1 | 0.16 | 0.31 | 0.63 | 0.16 | 10 | 0.63 | 1.25 | 1.25 | 0.31 | 10 | 1.25 | 0.63
O=C(O)c1cn(C2CC2)c2cc(N3CCNCC3)c(F)cc2c1=O [CIPROFLOXACIN] | 0.31 (≈ 0.936 µM) | – | 0.04 (≈ 0.121 µM) | 0.08 (≈ 0.241 µM) | 1.25 (≈ 3.77 µM) | ≤ 0.02 | 1.25 (≈ 3.77 µM) | 0.63 (≈ 1.9 µM) | ≤ 0.02 | 0.63 (≈ 1.9 µM) | ≤ 0.02 | 10 (≈ 30.2 µM)
